Data taken from ChEMBL document CHEMBL1135987, “Synthesis of new dihydroindeno[1,2-c]isoquinoline and indenoisoquinolinium chloride topoisomerase I inhibitors having high in vivo anticancer activity in the hollow fiber animal model” (2002).
Active and inactive are the calls of the source. No cut-off for these calls is given here.

Tests used:
[1] = Cytotoxicity in ovarian OVCAR-3 cell line.; assay type: functional; details: Homo sapiens
Outline: (§1)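 NCI screen of roughly 55 human cancer cell lines from diverse tumor origins, tested over 10^-4 to 10^-8 M. GI50 is the concentration giving 50% growth inhibition.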

[2] = Cytotoxicity in lung HOP-62 cell line.; assay type: functional; details: Homo sapiens; outline: as §1
[3] = Cytotoxicity in breast MDA-MB-435 cell line.; assay type: functional; details: Homo sapiens; outline: as §1
[4] = Cytotoxicity in colon HCT116 cell line.; assay type: functional; details: Homo sapiens, HCT-116; outline: as §1
[5] = Cytotoxicity in melanoma UACC-62 cell line.; assay type: functional; details: Homo sapiens; outline: as §1
[6] = Cytotoxicity in CNS SF-539 cell line.; assay type: functional; details: Homo sapiens; outline: as §1
[7] = tested on: Panel (Carcinoma cell lines); test: Mean graph mid point for growth inhibition of all human cancer cell lines tested.; assay type: functional; set-up: unit: µM
Outline: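 NCI screen of roughly 55 human cancer cell lines, test range 10^-4 to 10^-8 M. Mean graph midpoint is the average GI50 over all cell lines successfully tested. GI50 values below or above the range are set to 10^-8 M or 10^-4 M.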

[8] = target: T1, DNA topoisomerase 1 (Homo sapiens) (UniProt P11387); test: DNA topoisomerase I mediated cleavage activity tested up to a concentration of 100 uM; Greater activity than compound 1
T1 sequence (whole entry): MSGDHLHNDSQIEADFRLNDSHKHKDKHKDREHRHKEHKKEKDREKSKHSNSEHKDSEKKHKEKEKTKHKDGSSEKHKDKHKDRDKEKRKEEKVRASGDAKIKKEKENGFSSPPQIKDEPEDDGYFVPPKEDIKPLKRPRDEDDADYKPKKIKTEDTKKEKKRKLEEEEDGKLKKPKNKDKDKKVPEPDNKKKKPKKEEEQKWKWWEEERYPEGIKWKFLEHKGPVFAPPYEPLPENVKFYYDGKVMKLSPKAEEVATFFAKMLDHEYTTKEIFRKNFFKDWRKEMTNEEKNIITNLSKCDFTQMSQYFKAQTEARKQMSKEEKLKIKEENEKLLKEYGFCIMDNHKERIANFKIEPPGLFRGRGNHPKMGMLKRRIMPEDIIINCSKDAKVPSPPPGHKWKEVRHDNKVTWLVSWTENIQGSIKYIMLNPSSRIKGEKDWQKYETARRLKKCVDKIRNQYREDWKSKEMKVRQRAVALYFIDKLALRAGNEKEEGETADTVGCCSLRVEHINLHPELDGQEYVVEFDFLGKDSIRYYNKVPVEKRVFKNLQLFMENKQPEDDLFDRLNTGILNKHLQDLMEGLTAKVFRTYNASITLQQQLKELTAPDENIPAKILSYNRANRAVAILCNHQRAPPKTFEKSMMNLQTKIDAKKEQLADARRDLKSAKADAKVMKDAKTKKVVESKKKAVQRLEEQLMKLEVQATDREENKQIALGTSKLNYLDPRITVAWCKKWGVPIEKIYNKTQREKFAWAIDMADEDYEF
Outline: (§2)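 Baculovirus-expressed human recombinant top1 was incubated with a 161 bp PvuII/HindIII fragment of pBluescript SK(-), 3'-end-labeled at the HindIII site with [α-32P]-dCTP (about 50 000 dpm per reaction), and drug up to 100 μM, for 30 min at 22 °C. Reactions were stopped with 0.5% SDS final. Products ran on denaturing 16% polyacrylamide/7 M urea gels at 51 °C. Cleavage was scored semiquantitatively (+, ++, +++) against the parent lead.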

[9] = Cytotoxicity in prostate DU-145 cell line.; assay type: functional; details: Homo sapiens; outline: as §1
[10] = Cytotoxicity in renal SN12C cell line.; assay type: functional; details: Homo sapiens; outline: as §1
[11] = target: T1, DNA topoisomerase 1 (Homo sapiens); test: DNA topoisomerase I mediated cleavage activity tested up to a concentration of 100 uM; week activity; outline: as §2
[12] = target: T1, DNA topoisomerase 1 (Homo sapiens); test: DNA topoisomerase I mediated cleavage activity tested up to a concentration of 100 uM; Active or inactive; outline: as §2
[13] = target: T1, DNA topoisomerase 1 (Homo sapiens); test: DNA topoisomerase I mediated cleavage activity tested up to a concentration of 100 uM; Same activity as compound 1; outline: as §2
[14] = target: T1, DNA topoisomerase 1 (Homo sapiens); test: DNA topoisomerase I mediated cleavage activity tested up to a concentration of 100 uM; outline: as §2

Row | Structure (SMILES) | GI50 [1] | GI50 [2] | GI50 [3] | GI50 [4] | GI50 [5] | GI50 [6] | MGM [7] | Activity [8] | GI50 [9] | GI50 [10] | Activity [11] | Activity [12] | Activity [13] | Activity [14]
1 | CCCCN1C(=O)c2cc(OC)c(OC)cc2[C@H]2C(=O)c3cc4c(cc3[C@H]21)OCO4 | 1400 nM | 450 nM | 1600 nM | 110 nM | 610 nM | 320 nM | 2.14 | – | – | – | – | – | – | –
2 | CCCC[n+]1cc2cc(OC)c(OC)cc2c2c1-c1cc3c(cc1C2)OCO3.[Cl-] | 280 nM | 3060 nM | 1370 nM | 1580 nM | 510 nM | 2160 nM | 1.31 | Greater activity than compound 1 | 2690 nM | 430 nM | – | – | – | –
3 | COc1cc2c(cc1OC)[C@H]1C(=O)c3cc4c(cc3[C@H]1N(CCCCl)C2=O)OCO4 | 360 nM | 80 nM | 330 nM | 160 nM | 20 nM | 20 nM | 0.11 | – | 30 nM | 20 nM | – | – | – | –
4 | CCOC(=O)CCCN1C(=O)c2cc(OC)c(OC)cc2[C@H]2C(=O)c3cc4c(cc3[C@H]21)OCO4 | 22000 nM | 2220 nM | 16500 nM | 1810 nM | 3040 nM | – | 7.76 | – | 3070 nM | 2070 nM | – | – | – | –
5 | COc1cc2c(cc1OC)[C@H]1C(=O)c3c(ccc4ccccc34)[C@H]1N(CCCBr)C2=O | 1970 nM | 1440 nM | 2250 nM | 4020 nM | 2390 nM | – | 2.95 | – | 2460 nM | 2350 nM | – | – | – | –
6 | COc1cc2c(cc1OC)[C@H]1C(=O)c3cc4c(cc3[C@H]1N(Cc1ccccc1)C2=O)OCO4 | 7170 nM | 2930 nM | – | 540 nM | 1840 nM | 380 nM | 1.18 | – | 550 nM | 390 nM | – | – | – | –
7 | CCCN1C(=O)c2cc(OC)c(OC)cc2[C@H]2C(=O)c3cc4c(cc3[C@H]21)OCO4 | 920 nM | 590 nM | 1100 nM | 390 nM | 260 nM | 440 nM | 0.69 | – | 310 nM | 430 nM | – | – | – | –
8 | COc1cc2c(cc1OC)[C@H]1C(=O)c3c(ccc4ccccc34)[C@H]1N(CCCCl)C2=O | 1930 nM | 2760 nM | 2480 nM | 6520 nM | 3730 nM | 14700 nM | 4.22 | – | 5490 nM | 11600 nM | – | – | – | –
9 | COc1cc2c(cc1OC)[C@H]1C(=O)c3cc4c(cc3[C@H]1N(CC#N)C2=O)OCO4 | 2020 nM | 5420 nM | 9040 nM | 600 nM | 1730 nM | 2120 nM | 3.28 | – | 850 nM | 410 nM | – | – | – | –
10 | COc1cc2c(cc1OC)[C@H]1C(=O)c3cc4c(cc3[C@H]1N(CCCN=[N+]=[N-])C2=O)OCO4 | 1270 nM | 360 nM | 1270 nM | 400 nM | 290 nM | 330 nM | 0.69 | – | 330 nM | 250 nM | week activity | – | – | –
11 | CCN1C(=O)c2cc(OC)c(OC)cc2[C@H]2C(=O)c3cc4c(cc3[C@H]21)OCO4 | – | – | – | – | – | – | 0.81 | – | – | – | – | inactive | – | –
12 | COc1cc2c(cc1OC)[C@H]1C(=O)c3cc4c(cc3[C@H]1N(CCCBr)C2=O)OCO4 | 400 nM | 120 nM | 150 nM | 70 nM | 50 nM | 40 nM | 0.12 | – | 30 nM | 30 nM | – | – | Same activity as compound 1 | –
13 | COc1cc2c(cc1OC)[C@H]1C(=O)c3cc4c(cc3[C@H]1N(CC(F)(F)F)C2=O)OCO4 | 7960 nM | 34000 nM | 7600 nM | 14400 nM | 4120 nM | 7630 nM | 6.6 | – | 7500 nM | 7870 nM | – | – | – | –
14 | COc1cc2c3c(n(C)c(=O)c2cc1OC)-c1cc2c(cc1C3=O)OCO2 | – | – | – | – | – | – | 20 | – | – | – | – | – | Same activity as compound 1 | –
15 | C=CCN1C(=O)c2cc(OC)c(OC)cc2[C@H]2C(=O)c3cc4c(cc3[C@H]21)OCO4 | – | – | – | – | – | – | 0.98 | – | – | – | – | – | – | 0
16 | CCC[n+]1cc2cc(OC)c(OC)cc2c2c1-c1cc3c(cc1C2)OCO3.[Cl-] | 1000 nM | 3980 nM | 3370 nM | 3550 nM | 2190 nM | 1080 nM | 4.1 | Greater activity than compound 1 | 10500 nM | 640 nM | – | – | – | –
17 | CCCN1Cc2cc(OC)c(OC)cc2[C@@H]2[C@H]1c1cc3c(cc1[C@@H]2O)OCO3 | 6300 nM | 16000 nM | 5800 nM | 17800 nM | 18700 nM | 21700 nM | 20.9 | – | 33900 nM | – | – | – | – | –
18 | C/C=C(/C=O)CCN1C(=O)c2cc(OC)c(OC)cc2[C@H]2C(=O)c3cc4c(cc3[C@H]21)OCO4 | 7120 nM | 300 nM | 4460 nM | 250 nM | 150 nM | 210 nM | 0.95 | – | 220 nM | 140 nM | – | – | – | –
19 | CC[n+]1cc2cc(OC)c(OC)cc2c2c1-c1cc3c(cc1C2)OCO3.[Cl-] | – | – | – | – | – | – | 13 | – | – | – | – | – | Same activity as compound 1 | –
20 | COC(=O)CCCN1C(=O)c2cc(OC)c(OC)cc2[C@H]2C(=O)c3cc4c(cc3[C@H]21)OCO4 | 2430 nM | 820 nM | 2890 nM | 340 nM | 530 nM | 710 nM | 1.48 | – | 630 nM | 240 nM | – | – | – | –
